The source made the active and inactive calls.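 Rule for the calls, unless noted: active = viability loss from added drug above about 55%, and viability with drug at most 40%, in both replicates (limit read from the data, passing the limit was not always enough); inconclusive = both conditions met in only one replicate; inactive = neither replicate meets both conditions.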
Columns and labels:
[1] = Her2 expression decrease, cell viability multiplex – SKBR3 breast tumor cells, AlphaScreen, ATP viability, primary screen (AID 461;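 active = Her2 level under about 52% in both replicate screens, with viability over 70% of control, limit read from the data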;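 for Her2 level: lower value means less Her2 protein in the cells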;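 for viability: percent of carrier control wells set as 100% viability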); settings: SKBR3 Her2 protein level, 18-24 h, measured here: SKBR3 viability, ATP luminescence, at 10 µM
[2] = biological target: Receptor tyrosine-protein kinase erbB-2 (Homo sapiens) (UniProt P04626); experiment: as above; settings: 18-24 h, at 10 µM, stronger effect = lower value
[3] = reduced viability of SK-BR-3 breast cancer cells – cell-based, 24 h, human, pilot screen (AID 572;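 active = viability at or below 10% of carrier control in both of two separate runs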;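 note: compound exposure lasted between 18 and 24 h rather than exactly 24 h; 100% = carrier-treated control wells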); settings: SK-BR-3 viability, CellTiter-Glo luminescence, at 10 µM, stronger effect = lower value
[4] = HUVEC growth inhibition – cell-based, human, primary screen (AID 575;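 active = viability at or below 30% in both replicate assays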;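 note: 100% = median of untreated cell wells with 0.1% DMSO on each plate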); settings: HUVEC proliferation, CellTiter-Glo luminescence, 72 h; at 10 µM; stronger effect = lower value
Outline: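 Test system – primary HUVEC, no more than 12 passages · Dosing – one dose, 10 µM final, 0.1% DMSO · Times – 72 h treatment at 37 °C · Measured by – ATP-based CellTiter-Glo luminescent read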

[5] = H69AR cell proliferation blockers – human, duplicate replicates, primary screen (AID 580;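 active = viability at or under a set limit in both replicates, limit being median viability minus 3 SD, cut at about 48% in these data, passing the limit was not always enough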;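 note: 100% = mean luminescence of untreated wells and 0% = no signal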); settings: H69AR lung tumor cells viability, ATP luminescence, 72 h; at 10 µM; stronger effect = lower value
[6] = MRP1 drug-resistance reversers in H69AR cells – cell-based, doxorubicin co-treatment, pilot screen (AID 601); settings: CellTiter-Glo, 72 h, at 10 µM; for differential viability (reversal): stronger effect = higher value
[7] = yeast transport mutant growth inhibition pilot in 384-well plates, post-Golgi transport modulator project (AID 636; in the data active = inhibition above about 31%); settings: absorbance 615 nm, about 18 h, stronger effect = higher value
[8] = growth suppression of yeast trafficking mutant, preliminary HTS, modulators of trafficking downstream of Golgi apparatus project, 1536-format plate, OD 615 nm (AID 637; in the data active = inhibition above about 30%); settings: yeast transport mutant growth, absorbance 615 nm, 18 h; stronger effect = higher value
[9] = H69AR cells + 2 uM doxorubicin, measured here: viability with 2 uM doxorubicin, stronger effect = lower value
[10] = H69AR cells, compound alone cytotoxicity

Receptor tyrosine-protein kinase erbB-2 (Homo sapiens), sequence (P04626 whole entry, looked up): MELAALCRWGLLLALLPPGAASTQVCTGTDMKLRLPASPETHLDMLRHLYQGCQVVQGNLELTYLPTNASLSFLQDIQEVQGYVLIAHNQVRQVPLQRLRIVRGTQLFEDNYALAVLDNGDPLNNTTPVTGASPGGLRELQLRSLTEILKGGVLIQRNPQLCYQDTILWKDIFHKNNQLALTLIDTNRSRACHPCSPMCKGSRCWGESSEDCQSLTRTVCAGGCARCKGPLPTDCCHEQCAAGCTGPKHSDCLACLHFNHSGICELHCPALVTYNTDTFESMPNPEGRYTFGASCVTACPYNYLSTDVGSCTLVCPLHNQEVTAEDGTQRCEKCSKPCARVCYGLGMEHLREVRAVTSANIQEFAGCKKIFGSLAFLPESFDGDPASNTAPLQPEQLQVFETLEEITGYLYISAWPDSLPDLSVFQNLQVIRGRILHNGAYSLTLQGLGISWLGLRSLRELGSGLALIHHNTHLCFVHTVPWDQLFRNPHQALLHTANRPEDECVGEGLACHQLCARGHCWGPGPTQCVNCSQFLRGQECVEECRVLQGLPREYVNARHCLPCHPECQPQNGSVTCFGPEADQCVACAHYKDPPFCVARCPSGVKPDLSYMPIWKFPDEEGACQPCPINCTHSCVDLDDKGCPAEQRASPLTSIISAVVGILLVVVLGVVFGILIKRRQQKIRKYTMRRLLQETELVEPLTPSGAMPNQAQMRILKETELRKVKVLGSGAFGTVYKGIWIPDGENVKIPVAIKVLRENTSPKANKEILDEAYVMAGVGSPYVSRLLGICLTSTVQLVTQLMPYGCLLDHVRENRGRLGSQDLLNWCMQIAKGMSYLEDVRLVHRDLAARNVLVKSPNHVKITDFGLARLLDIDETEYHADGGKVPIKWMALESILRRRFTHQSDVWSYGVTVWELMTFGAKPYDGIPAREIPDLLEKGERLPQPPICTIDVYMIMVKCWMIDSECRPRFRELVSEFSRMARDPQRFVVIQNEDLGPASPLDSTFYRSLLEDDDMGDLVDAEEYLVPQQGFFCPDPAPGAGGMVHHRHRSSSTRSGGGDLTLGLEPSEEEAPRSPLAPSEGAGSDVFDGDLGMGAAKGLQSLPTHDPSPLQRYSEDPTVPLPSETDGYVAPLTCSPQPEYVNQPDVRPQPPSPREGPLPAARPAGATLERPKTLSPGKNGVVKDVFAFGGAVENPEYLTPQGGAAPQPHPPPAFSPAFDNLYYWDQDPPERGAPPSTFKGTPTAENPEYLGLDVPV

Row | SMILES | viability [1] [%] | Her2 level [2] | viability [3] | viability [4] | viability [5] | differential viability (reversal) ([6]; H69AR cells + 2 uM doxorubicin) | viability [6, 9] [%] | viability [6, 10] [%] | inhibition [7] | inhibition [8]
1 | CCOc1c(C)cc2[nH]c(CCC(=O)O)nc2c1C | 123 | 103% (inactive) | 123% (inactive) | 95.4% (inactive) | 93.2% (inactive) | -1.08% (inactive) | 94.3 | 93.2 | -6.58% (inactive) | 14.4% (inactive)
2 | CCOC(=O)N1CCN(CC(O)COc2ccccc2C(C)CC)CC1 (stereo not given) | 104 | 92.5% (inactive) | 104% (inactive) | 99% (inactive) | 94.7% (inactive) | 1.52% (inactive) | 93.2 | 94.7 | 31.6% (active) | 29.2% (inactive)
3 | O=C(CSc1nnc(Cc2ccccc2)n1C1CCCCC1)N1CCOCC1 | 92.5 | 110% (inactive) | 92.5% (inactive) | 97.9% (inactive) | 95.6% (inactive) | 6.44% (inactive) | 89.2 | 95.6 | -3.03% (inactive) | -3.97% (inactive)
4 | CN(C)c1ccc(CNCCC2(O)CCOC(C)(C)C2)cc1 (stereo not given) | 89 | 86% (inactive) | 89% (inactive) | 95.3% (inactive) | 102% (inactive) | 7.18% (inactive) | 95 | 102 | -6.08% (inactive) | 1.64% (inactive)
5 | O=C(CCCC(=O)N(CC(=O)NC1CCCCC1)Cc1ccc2c(c1)OCO2)Nc1ccccn1 | 102 | 97.5% (inactive) | 102% (inactive) | 101% (inactive) | 92.3% (inactive) | 10.4% (inactive) | 81.9 | 92.3 | -6.18% (inactive) | 0.32% (inactive)
6 | Cc1csc(NC(=O)c2cc3c(s2)-c2ccccc2OC3)n1 | 91 | 92.5% (inactive) | 91% (inactive) | 75% (inactive) | 37.7% (active) | -17.7% (inactive) | 55.5 | 37.7 | -2.82% (inactive) | -1% (inactive)
7 | Cc1cc(C)n(C(=O)CNC(=O)C2COc3ccccc3O2)n1 (stereo not given) | 122 | 97.5% (inactive) | 122% (inactive) | 87.2% (inactive) | 97.1% (inactive) | 3.57% (inactive) | 93.5 | 97.1 | -4.74% (inactive) | -1.59% (inactive)
8 | O=S1(=O)CC(N2CCOCC2)c2ccccc21 (stereo not given) | 95 | 98% (inactive) | 95% (inactive) | 92.2% (inactive) | 103% (inactive) | 4.56% (inactive) | 98.1 | 103 | 0.27% (inactive) | -9.52% (inactive)
9 | CCCn1c(C)nc2c(c1=O)c1nc3ccccc3nc1n2CCc1ccccc1 | 98 | 103% (inactive) | 98% (inactive) | 102% (inactive) | 88.5% (inactive) | -3.46% (inactive) | 91.9 | 88.5 | -4.42% (inactive) | 0.5% (inactive)
10 | O=C(Cn1ncc2c(=O)oc3ccccc3c21)NCC1CCCO1 (stereo not given) | 104 | 102% (inactive) | 104% (inactive) | 108% (inactive) | 94.8% (inactive) | -7.15% (inactive) | 102 | 94.8 | -3.59% (inactive) | -1.17% (inactive)
11 | COc1ccc2nc3oc(C(=O)N4CCCCC4)cc3cc2c1 | 98 | 90.5% (inactive) | 98% (inactive) | 86.5% (inactive) | 86.7% (inactive) | 2.71% (inactive) | 83.9 | 86.7 | -5.26% (inactive) | -3.67% (inactive)
12 | CCCCSc1nc2c(cnn2-c2ccc(Cl)cc2)c(=O)[nH]1 | 93 | 83.5% (inactive) | 93% (inactive) | 85.5% (inactive) | 75.1% (inactive) | 2.96% (inactive) | 72.1 | 75.1 | -4.93% (inactive) | 7.38% (inactive)
13 | CCOC(=O)c1[nH]c(C)c(C(=O)N2CCN(c3ccc(F)cc3)CC2)c1C | 107 | 84% (inactive) | 107% (inactive) | 107% (inactive) | 92.3% (inactive) | 2.1% (inactive) | 90.2 | 92.3 | -2.37% (inactive) | -4.44% (inactive)
14 | COc1ccc(OCC(=O)Nc2cccc3ncccc23)cc1 | 98 | 94.5% (inactive) | 98% (inactive) | 104% (inactive) | 91.4% (inactive) | 0.15% (inactive) | 91.2 | 91.4 | -3.73% (inactive) | 3.61% (inactive)
15 | C/C(NC1CCCC1)=C(/C#N)C(N)=O | 108 | 99% (inactive) | 108% (inactive) | 116% (inactive) | 111% (inactive) | 10.3% (inactive) | 101 | 111 | -4.21% (inactive) | 3.11% (inactive)
16 | Nc1nnc(-c2ccccc2)c(-c2ccccc2)n1 | 96.5 | 90% (inactive) | 96.5% (inactive) | 86.4% (inactive) | 99.2% (inactive) | 5.16% (inactive) | 94 | 99.2 | -4.53% (inactive) | 7.42% (inactive)
17 | N#CC1=C(SCC(=O)NC2CCCCC2)NC(=O)CC1c1ccco1 (stereo not given) | 113 | 98% (inactive) | 113% (inactive) | 74.8% (inactive) | 30.6% (active) | -52.5% (inactive) | 83.1 | 30.6 | -6.53% (inactive) | 0.97% (inactive)
18 | Cn1c(=O)c2[nH]c(NCC3CCCO3)nc2n(-c2ccccc2)c1=O (stereo not given) | 94.5 | 81% (inactive) | 94.5% (inactive) | 116% (inactive) | 102% (inactive) | 10.4% (inactive) | 91.5 | 102 | -4.87% (inactive) | 3.67% (inactive)
19 | CC(C)Cn1c(=O)c(C(=O)Nc2ccccc2S(N)(=O)=O)c(O)c2ccccc21 | 118 | 91.5% (inactive) | 118% (inactive) | 62.9% (inactive) | 16.1% (active) | -11.4% (inactive) | 27.5 | 16.1 | 10.3% (inactive) | 8.67% (inactive)
20 | c1ccc(OCCCn2nnc(-c3cccnc3)n2)cc1 | 110 | 87.5% (inactive) | 110% (inactive) | 103% (inactive) | 108% (inactive) | 10.3% (inactive) | 97.3 | 108 | -3.68% (inactive) | -5.83% (inactive)
21 | Cc1ccc(-n2c(=O)c(C#N)cc3c(=O)n4ccccc4nc32)cc1 | 100 | 84.5% (inactive) | 100% (inactive) | 62.1% (inactive) | 97% (inactive) | 7.35% (inactive) | 89.6 | 97 | -4.59% (inactive) | 2.06% (inactive)
22 | CC(C)CCNC(=O)NC(=O)CSc1nnc(COc2ccccc2Cl)o1 | 99 | 80.5% (inactive) | 99% (inactive) | 81% (inactive) | 93% (inactive) | 5.9% (inactive) | 87.1 | 93 | -2.24% (inactive) | -5.87% (inactive)
23 | CC1(C)CC(=O)C(C(=O)CCCCC(=O)C2C(=O)CC(C)(C)CC2=O)C(=O)C1 | 99.5 | 158% (inactive) | 99.5% (inactive) | 98.4% (inactive) | 95.1% (inactive) | 6.97% (inactive) | 88.2 | 95.1 | 0.53% (inactive) | -0.5% (inactive)
24 | COC(=O)n1c(=S)oc2cc(Cl)ccc21 | 102 | 102% (inactive) | 102% (inactive) | 62.7% (inactive) | 93.6% (inactive) | 3.97% (inactive) | 89.6 | 93.6 | 0.26% (inactive) | 25.6% (inactive)
25 | CCOC(=O)c1cc2c(=O)n3cccc(C)c3nc2n(Cc2ccco2)c1=NC(=O)c1cccnc1 | 92.5 | 82% (inactive) | 92.5% (inactive) | 71.4% (inactive) | 80.7% (inactive) | 8.21% (inactive) | 72.4 | 80.7 | -1.71% (inactive) | 2.58% (inactive)
26 | CCCC(=O)Nc1nnc(CC(=O)OCC)s1 | 111 | 108% (inactive) | 111% (inactive) | 113% (inactive) | 88.1% (inactive) | -0.96% (inactive) | 89 | 88.1 | -2.21% (inactive) | -7.14% (inactive)
27 | Nc1cc(-c2ccc(Br)cc2)nn1S(=O)(=O)c1ccccc1 | 90 | 108% (inactive) | 90% (inactive) | 74.2% (inactive) | 88% (inactive) | 0.535% (inactive) | 87.5 | 88 | 0.26% (inactive) | 3.67% (inactive)
28 | C#CC(CO)N(CCN(Cc1ccccc1)C(C#C)CO)Cc1ccccc1 (stereo not given) | 107 | 85% (inactive) | 107% (inactive) | 79.4% (inactive) | 90.3% (inactive) | 9.04% (inactive) | 81.3 | 90.3 | -7.16% (inactive) | 1.5% (inactive)
29 | CC1C=CC(C)C(C(=O)O)C1C(=O)O (stereo not given) | 103 | 93% (inactive) | 103% (inactive) | 97.6% (inactive) | 93% (inactive) | -5.29% (inactive) | 98.3 | 93 | -0.65% (inactive) | -5.67% (inactive)

Reference: PubChem BioAssay
